Test results: ChEMBL document CHEMBL4342513, “Implementation of the CYP Index for the Design of Selective Tryptophan-2,3-dioxygenase Inhibitors” (ACS Med Chem Lett, 2020)
In brackets after ≈: the same amount, converted by molar mass.

What was measured:
Homo sapiens [1] = species: Homo sapiens; assay: Selectivity index, ratio of IC50 for inhibition of CYP3A4 (unknown origin) to EC50 for inhibition of EC50 for inhibition of TDO in human SW48 cells; format: cell-based
Cytochrome P450 3A4 = Cytochrome P450 3A4 (Homo sapiens, UniProt P08684); assay: Inhibition of CYP3A4 (unknown origin); format: ADME
Homo sapiens [2] = species: Homo sapiens; assay: Selectivity index, ratio of EC50 for inhibition of IDO1 in human A172 cells in presence of IFNgamma to EC50 for inhibition of TDO in human SW48 cells; format: cell-based
[3] = biological target: T1, Tryptophan 2,3-dioxygenase (Homo sapiens, UniProt P48775); assay: Inhibition of TDO in human SW48 cells after 24 hrs by NFK green reagent based assay; format: cell-based
[4] = biological target: Indoleamine 2,3-dioxygenase 1 (Homo sapiens, UniProt P14902); assay: Inhibition of IDO1 in human A172 cells after 24 hrs in presence of IFNgamma by NFK green reagent based assay; format: cell-based
[5] = Lipophilicity, log D of compound at pH 7.4; format: physicochemical; settings: buffer
[6] = biological target: T1, Tryptophan 2,3-dioxygenase; assay: Inhibition of recombinant human TDO using L-tryptophan as substrate preincubated for 5 mins followed by substrate addition and measured after 15 mins by RapidFire-Mass spectrometry
[7] = Clearance in mouse liver microsomes; format: ADME, Microsome
Method in brief: (§1)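 Clearance was measured in liver microsome incubations from human, rat and mouse. It is expressed as scaled clearance in mL/min/kg.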

[8] = Clearance in human liver microsomes; format: ADME, Microsome; method in brief: as §1
[9] = Clearance in rat liver microsomes; format: ADME, Microsome; method in brief: as §1
[10] = Volume of distribution at steady state in mouse; format: ADME, organism-based; settings: in vivo, read-out: Vdss
[11] = Unbound clearance in mouse plasma; format: ADME, cell-free
[12] = Oral bioavailability in mouse at 1 mg/kg dosed as cassette formulation; format: ADME, organism-based; settings: in vivo
[13] = Half life in mouse; format: ADME, organism-based; settings: in vivo
[14] = Clearance in iv dosed mouse plasma; format: ADME, organism-based
Method in brief: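 Compounds were given to mice as discrete (single-compound) intravenous doses. Plasma clearance (CLp) is expressed in mL/min/kg.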

[15] = AUC (infinity) in mouse; format: ADME, organism-based; design: time infinity; settings: in vivo, BLD = below limit of detection
[16] = Kinetic solubility of compound; format: physicochemical; settings: read-out: Kinetic_solubility
[17] = Protein binding in mouse plasma assessed as unbound fraction; format: ADME, cell-free
[18] = Apparent permeability across apical to basolateral side in MDCK cells; format: ADME, cell-based, Canis lupus familiaris; settings: dog
[19] = biological target: T1, Tryptophan 2,3-dioxygenase; assay: Inhibition of TDO (unknown origin)

Indoleamine 2,3-dioxygenase 1, sequence (P14902 whole entry): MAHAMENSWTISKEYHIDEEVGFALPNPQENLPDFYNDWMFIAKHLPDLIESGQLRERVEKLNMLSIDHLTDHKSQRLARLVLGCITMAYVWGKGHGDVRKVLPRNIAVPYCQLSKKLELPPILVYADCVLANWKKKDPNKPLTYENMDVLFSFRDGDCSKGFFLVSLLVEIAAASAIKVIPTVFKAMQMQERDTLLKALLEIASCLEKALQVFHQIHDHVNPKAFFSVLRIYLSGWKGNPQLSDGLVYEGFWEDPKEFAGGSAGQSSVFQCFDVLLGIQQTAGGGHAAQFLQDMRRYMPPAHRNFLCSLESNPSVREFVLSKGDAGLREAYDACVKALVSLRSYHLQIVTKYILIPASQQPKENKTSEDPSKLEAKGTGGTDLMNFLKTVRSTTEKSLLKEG
T1 sequence (P48775 whole entry): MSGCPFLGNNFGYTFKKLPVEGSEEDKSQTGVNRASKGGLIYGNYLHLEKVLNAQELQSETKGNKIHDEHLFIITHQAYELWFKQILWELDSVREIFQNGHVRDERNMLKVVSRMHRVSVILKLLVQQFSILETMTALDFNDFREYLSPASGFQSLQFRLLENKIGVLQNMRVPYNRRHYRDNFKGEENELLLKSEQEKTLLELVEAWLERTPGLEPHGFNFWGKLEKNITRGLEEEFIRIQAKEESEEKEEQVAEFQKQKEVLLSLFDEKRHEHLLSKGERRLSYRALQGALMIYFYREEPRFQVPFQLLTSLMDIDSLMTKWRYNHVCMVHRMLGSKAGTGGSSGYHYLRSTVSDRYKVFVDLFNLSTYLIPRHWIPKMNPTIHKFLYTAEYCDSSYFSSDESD
Cytochrome P450 3A4, sequence (P08684 whole entry): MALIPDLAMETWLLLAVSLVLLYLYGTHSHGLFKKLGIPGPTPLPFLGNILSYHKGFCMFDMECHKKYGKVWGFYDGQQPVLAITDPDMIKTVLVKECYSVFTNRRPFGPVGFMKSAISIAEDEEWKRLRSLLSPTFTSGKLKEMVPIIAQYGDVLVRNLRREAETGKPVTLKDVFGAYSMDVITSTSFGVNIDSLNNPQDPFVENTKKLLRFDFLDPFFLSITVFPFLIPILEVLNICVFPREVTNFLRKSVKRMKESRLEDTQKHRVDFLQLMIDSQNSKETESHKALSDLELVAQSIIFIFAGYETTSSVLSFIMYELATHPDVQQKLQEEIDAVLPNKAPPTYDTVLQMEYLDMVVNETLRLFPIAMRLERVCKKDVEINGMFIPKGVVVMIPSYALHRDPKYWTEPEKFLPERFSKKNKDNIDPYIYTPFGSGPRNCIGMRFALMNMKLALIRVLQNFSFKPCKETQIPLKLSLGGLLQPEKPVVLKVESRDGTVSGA

Structure (SMILES) | Ratio IC50/EC50 (Homo sapiens [1]) | IC50 (Cytochrome P450 3A4) [nM] | Ratio EC50 (Homo sapiens [2]) | EC50 [3] [nM] | EC50 [4] [nM] | logD [5] | CLhep predicted [7] [mL/min/kg] | CLhep predicted [8] [mL/min/kg] | CLhep predicted [9] [mL/min/kg] | further results
CS(=O)(=O)N1CC[C@@H]([C@H]2c3ccccc3-c3cncn32)[C@H](O)C1 | > 120 | > 10000 | 11 | 87 | 970 | 0.7 |  |  |  | 
OCCC1c2ccccc2-n2cncc21 (stereo not drawn) |  |  |  |  |  |  |  |  |  | IC50 [6]: 60 nM
CN1CC[C@@H]([C@H]2c3ccccc3-c3cncn32)[C@H](O)C1 |  |  | 14 |  | 20000 | 1.4 |  |  |  | 
O[C@@H]1COCC[C@H]1[C@H]1c2ccccc2-c2cncn21 | 8.3 | 600 | 22 | 72 | 1600 | 1.3 |  |  |  | 
OCCC1c2ccccc2-n2nncc21 (stereo not drawn) |  |  |  |  |  |  |  |  |  | IC50 [6]: > 25000 nM
O[C@@H](C[C@H]1c2ccccc2-c2cncn21)C1CCCCC1 |  |  |  |  |  | 2.8 | 80 | 18 | 45 | 
NC(=O)c1ccc2c(c1)[C@@H](O)[C@H]([C@H]1c3ccccc3-c3cncn31)CC2 | 100 | 3600 | 74 | 35 | 2600 |  | 67 | 7.4 | 26 | 
O[C@@H]1c2nonc2CC[C@H]1[C@H]1c2ccccc2-c2cncn21 | 150 | 8200 | 85 | 54 | 4600 |  | 45 | < 3.9 | 33 | Vd [10]: 1.1 L/kg; CL free [11]: 230 mL/min/kg; bioavailability [12]: < 5%; half-life [13]: 12.6 min; clearance [14]: 63 mL/min/kg; AUC [15]: Bld; solubility kinetic [16]: 165 µM (≈ 48.6 µg/mL); fraction unbound [17]: 0.27; Papp A→B [18]: 23 ×10⁻⁶ cm/s
CS(=O)(=O)c1ccc2c(c1)[C@@H](O)[C@H]([C@H]1c3ccccc3-c3cncn31)CC2 | 150 | 6000 | 23 | 39 | 880 |  | 64 | 6.6 | 33 | 
O[C@@H]1c2nncn2CC[C@H]1[C@H]1c2ccccc2-c2cncn21 | > 1 | > 10000 | > 3 | 7400 | > 25000 |  | 14 | < 3.9 | 6.1 | 
OCCn1c2ccccc2c2cncn21 |  |  |  |  |  |  |  |  |  | IC50 [6]: 20 nM
O[C@H](C[C@H]1c2c(F)cccc2-c2cncn21)[C@H]1CC[C@H](O)CC1 [NAVOXIMOD] |  |  |  |  |  |  |  |  |  | EC50 [19]: 2000 nM
OCCn1c2ccccc2n2cnnc12 |  |  |  |  |  |  |  |  |  | IC50 [6]: 17000 nM
O[C@@H]1CCC[C@H]1[C@H]1c2ccccc2-c2cncn21 |  |  | 31 | 70 | 2200 | 2.2 | 59 | 5 | 35 | 
OCCC1c2ccccc2-c2cncn21 (stereo not drawn) |  |  |  |  |  |  |  |  |  | IC50 [6]: 20 nM
Cn1ncc2c1CC[C@@H]([C@H]1c3ccccc3-c3cncn31)[C@@H]2O | 9 | 3300 | 34 | 380 | 13000 |  | 46 | < 3.9 | 19 | 
O[C@@H]1CC[C@H]1[C@H]1c2ccccc2-c2cncn21 |  |  | 67 | 36 | 1400 | 1.7 | 59 | 5.9 | 27 | 
